Assay results as given in ChEMBL document CHEMBL4251654, “Structure-based design of human immuno- and constitutive proteasomes inhibitors” (Eur J Med Chem, 2018).
Activity calls are given as the source filed them. The calls are words filed in the database; no cut-off is given here.

What was measured:
[1] = biological target: T1, Proteasome Macropain subunit MB1 (Homo sapiens, UniProt P28074); assay: Inhibition of human 20S constitutive proteasome beta-5 using Suc-LLVY-AMC as substrate incubated for 15 mins measured for 45 mins by fluorescence assay
T1 sequence (P28074 whole entry): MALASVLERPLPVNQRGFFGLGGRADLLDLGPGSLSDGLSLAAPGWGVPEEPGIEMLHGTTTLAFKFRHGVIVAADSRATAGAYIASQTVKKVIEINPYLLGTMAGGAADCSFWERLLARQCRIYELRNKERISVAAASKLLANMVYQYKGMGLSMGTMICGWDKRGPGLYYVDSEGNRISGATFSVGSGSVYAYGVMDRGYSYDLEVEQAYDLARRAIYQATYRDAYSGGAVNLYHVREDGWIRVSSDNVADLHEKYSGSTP
In short: (§1)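 Human 20S cCP or iCP (0.3 nM) was exposed to compound (0.001-50 μM) for 15 min in pH 8 buffer of 20 mM Tris-HCl, 10% glycerol, 0.01% SDS, 2% DMSO. Suc-LLVY-AMC at 20 μM followed. Fluorescence (ex 360/em 460 nm) was read 45 min at 37 °C versus untreated enzyme.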

[2] = biological target: T2, Proteasome subunit beta type-8 (Homo sapiens, UniProt P28062); assay: Inhibition of human 20S immunoproteasome beta-5 using Suc-LLVY-AMC as substrate incubated for 15 mins measured for 45 mins by fluorescence assay; in short: as §1
T2 sequence (P28062 whole entry): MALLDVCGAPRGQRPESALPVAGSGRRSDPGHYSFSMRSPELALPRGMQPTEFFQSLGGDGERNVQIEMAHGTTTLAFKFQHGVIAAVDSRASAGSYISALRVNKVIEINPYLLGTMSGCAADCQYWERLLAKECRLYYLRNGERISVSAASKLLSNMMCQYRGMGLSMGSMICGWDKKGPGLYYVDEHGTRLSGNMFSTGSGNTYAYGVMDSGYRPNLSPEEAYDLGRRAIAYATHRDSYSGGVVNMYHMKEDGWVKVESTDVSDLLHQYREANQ

[3] = biological target: T3, Proteasome Macropain subunit MB1 (Homo sapiens) (UniProt P28074); assay: Inhibition of human 20S constitutive proteasome beta-5 at 50 uM using Suc-LLVY-AMC as substrate incubated for 15 mins measured for 45 mins by fluorescence assay relative to control; in short: as §1
T3 sequence (whole entry): T1 sequence (P28074 whole entry)

[4] = biological target: T4, Proteasome subunit beta type-8 (Homo sapiens) (UniProt P28062); assay: Inhibition of human 20S immunoproteasome beta-5 at 50 uM using Suc-LLVY-AMC as substrate incubated for 15 mins measured for 45 mins by fluorescence assay relative to control; in short: as §1
T4 sequence (whole entry): T2 sequence (P28062 whole entry)

[5] = biological target: T5, Proteasome subunit beta type-9 (Homo sapiens, UniProt P28065); assay: Inhibition of human 20S immunoproteasome beta-1 using Ac-PAL-AMC as substrate incubated for 15 mins measured for 45 mins by fluorescence assay
T5 sequence (P28065 whole entry): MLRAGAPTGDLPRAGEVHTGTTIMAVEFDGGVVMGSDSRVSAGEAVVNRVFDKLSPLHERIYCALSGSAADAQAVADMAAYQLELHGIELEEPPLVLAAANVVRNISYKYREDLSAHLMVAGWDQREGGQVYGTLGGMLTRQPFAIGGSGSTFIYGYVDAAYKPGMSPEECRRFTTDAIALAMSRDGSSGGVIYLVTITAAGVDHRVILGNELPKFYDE
In short: (§2)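 Human 20S immunoproteasome (0.3 nM) was given 15 min with compound (0.001-50 μM) in pH 8 buffer of 20 mM Tris-HCl, 10% glycerol, 0.01% SDS, 2% DMSO. Ac-PAL-AMC at 50 μM was the substrate. Fluorescence (ex 360/em 460 nm) was followed 45 min at 37 °C relative to control.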

[6] = biological target: T6, Proteasome component C5 (Homo sapiens) (UniProt P20618); assay: Inhibition of human 20S constitutive proteasome beta-1 at 50 uM using Z-LLE-betaNA as substrate incubated for 15 mins measured for 45 mins by fluorescence assay relative to control
T6 sequence (whole entry): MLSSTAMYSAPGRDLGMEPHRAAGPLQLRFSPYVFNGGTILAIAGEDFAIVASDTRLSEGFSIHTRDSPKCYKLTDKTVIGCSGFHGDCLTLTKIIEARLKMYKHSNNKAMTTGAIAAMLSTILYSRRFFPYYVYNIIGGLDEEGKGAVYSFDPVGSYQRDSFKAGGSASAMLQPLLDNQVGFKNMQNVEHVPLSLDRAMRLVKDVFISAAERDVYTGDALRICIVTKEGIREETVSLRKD
In short: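 Human 20S constitutive proteasome, 0.3 nM, was preincubated 15 min with compound (0.001-50 μM) in pH 8 Tris-HCl 20 mM, 10% glycerol, 0.01% SDS, 2% DMSO. Z-LLE-βNA at 50 μM was added. βNA fluorescence (ex 340/em 404 nm) was monitored 45 min at 37 °C against an untreated control.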

[7] = biological target: T7, Proteasome subunit beta type-9 (Homo sapiens) (UniProt P28065); assay: Inhibition of human 20S immunoproteasome beta-1 at 50 uM using Ac-PAL-AMC as substrate incubated for 15 mins measured for 45 mins by fluorescence assay relative to control; in short: as §2
T7 sequence (whole entry): T5 sequence (P28065 whole entry)

[8] = biological target: Proteasome Macropain subunit (Homo sapiens) (UniProt P49721); assay: Inhibition of human 20S constitutive proteasome beta-2 at 50 uM using BocLRR-AMC as substrate incubated for 15 mins measured for 45 mins by fluorescence assay relative to control
In short: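 Purified human 20S proteasome (cCP or iCP), 0.3 nM, preincubated 15 min with compound (0.001-50 μM) in pH 8 buffer of 20 mM Tris-HCl, 10% glycerol, 0.005% Triton X-100, 2% DMSO. Then Boc-LRR-AMC at 50 μM was added. AMC fluorescence (ex 360/em 460 nm) was followed 45 min at 37 °C. Activity is relative to an untreated control.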

[9] = biological target: T8, Proteasome subunit beta type-10 (Homo sapiens) (UniProt P40306); assay: Inhibition of human 20S immunoproteasome beta-2 at 50 uM using BocLRR-AMC as substrate incubated for 15 mins measured for 45 mins by fluorescence assay relative to control
T8 sequence (whole entry): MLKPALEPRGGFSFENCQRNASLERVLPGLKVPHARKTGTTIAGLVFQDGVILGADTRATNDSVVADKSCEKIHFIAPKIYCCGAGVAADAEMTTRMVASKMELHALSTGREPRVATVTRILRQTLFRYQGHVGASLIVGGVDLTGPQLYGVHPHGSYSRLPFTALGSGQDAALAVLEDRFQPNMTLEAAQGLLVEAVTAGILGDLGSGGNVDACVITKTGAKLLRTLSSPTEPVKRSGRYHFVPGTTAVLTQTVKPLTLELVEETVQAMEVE

[10] = biological target: T9, Proteasome subunit beta type-10 (Homo sapiens, UniProt P40306); assay: Inhibition of human 20S immunoproteasome beta-2 using BocLRR-AMC as substrate incubated for 15 mins measured for 45 mins by fluorescence assay
T9 sequence (P40306 whole entry): T8 sequence (whole entry)

Proteasome Macropain subunit (Homo sapiens), sequence (P49721 whole entry): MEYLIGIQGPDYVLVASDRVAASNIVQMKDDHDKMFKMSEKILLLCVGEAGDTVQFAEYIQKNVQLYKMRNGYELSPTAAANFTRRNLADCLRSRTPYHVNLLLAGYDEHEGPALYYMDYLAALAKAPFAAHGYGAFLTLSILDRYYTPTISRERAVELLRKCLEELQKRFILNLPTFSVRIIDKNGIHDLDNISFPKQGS

SMILES | IC50 [1] [µM] | IC50 [2] [µM] | inhibition [3] [%] | inhibition [4] [%] | IC50 [5] [µM] | inhibition [6] | inhibition [7] | inhibition [8] | inhibition [9] | IC50 [10] [µM]
C[C@H](NC(=O)[C@H](Cc1ccc(OCc2ccccc2)cc1)NC(=O)OC(C)(C)C)C(=O)N[C@@H](C[C@]1(O)C(=O)Nc2ccccc21)C(=O)NCCC1CCCCC1 | 2.8 | 2.7 | > 85 | > 85 | 3.5 | > 85% | > 85% | 36% | 19% | –
C[C@H](NC(=O)[C@H](Cc1ccc(OCc2ccccc2)cc1)NC(=O)OC(C)(C)C)C(=O)N[C@@H](C[C@]1(O)C(=O)Nc2ccccc21)C(=O)NCCC(=O)O | – | – | 18 | 14 | – | 19% | 17% | > 85% | > 85% | 22
C[C@H](NC(=O)OCc1ccccc1)C(=O)N[C@@H](C[C@]1(O)C(=O)Nc2ccccc21)C(=O)NCc1ccccc1 | 5.1 | 3.96 | > 85 | > 85 | 45 | inactive | > 85% | inactive | inactive | –
C[C@H](NC(=O)[C@H](Cc1ccc(OCc2ccccc2)cc1)NC(=O)OC(C)(C)C)C(=O)N[C@@H](C[C@]1(O)C(=O)Nc2ccccc21)C(=O)NC(c1ccccc1)c1ccccc1 | 1.74 | 2.7 | > 85 | > 85 | 4 | > 85% | > 85% | 30% | inactive | –
COC(=O)CCNC(=O)[C@H](C[C@]1(O)C(=O)Nc2ccccc21)NC(=O)[C@H](C)NC(=O)[C@H](Cc1ccc(OCc2ccccc2)cc1)NC(=O)OC(C)(C)C | 64 | – | > 85 | 31 | – | 15% | 17% | 14% | > 85% | 106
C[C@H](NC(=O)[C@H](Cc1ccc(OCc2ccccc2)cc1)NC(=O)OC(C)(C)C)C(=O)N[C@@H](C[C@@]1(O)C(=O)N(C)c2ccccc21)C(=O)NCc1ccccc1 | 6.8 | 6.1 | > 85 | > 85 | 8.9 | > 85% | > 85% | 56% | 18% | –
C[C@H](NC(=O)[C@H](Cc1ccc(OCc2ccccc2)cc1)NC(=O)OC(C)(C)C)C(=O)N[C@@H](C[C@]1(O)C(=O)N(C)c2ccccc21)C(=O)NCc1ccccc1 | 5.1 | 3.93 | > 85 | > 85 | 10.3 | > 85% | > 85% | 19% | 27% | –
NC(=O)C[C@H](NC(=O)OCc1ccccc1)C(=O)N[C@@H](C[C@]1(O)C(=O)Nc2ccccc21)C(=O)NCc1ccccc1 | 0.36 | 0.42 | > 85 | > 85 | – | inactive | inactive | inactive | inactive | –
C[C@H](NC(=O)[C@H](Cc1ccc(OCc2ccccc2)cc1)NC(=O)OC(C)(C)C)C(=O)N[C@@H](C[C@]1(O)C(=O)Nc2ccccc21)C(=O)NCCc1ccccc1 | 6 | 6.5 | > 85 | > 85 | 7.31 | > 85% | > 85% | 45% | 26% | –
C[C@H](O)[C@@H](NC(=O)OCc1ccccc1)C(=O)N[C@@H](C[C@]1(O)C(=O)Nc2ccccc21)C(=O)NCc1ccccc1 | 0.88 | 0.572 | > 85 | > 85 | 24.6 | 20% | > 85% | inactive | inactive | –
